This is an account of results in ChEMBL document CHEMBL3232762, “Synthesis and biological evaluation of a novel sigma-1 receptor antagonist based on 3,4-dihydro-2(1H)-quinolinone scaffold as a potential analgesic” (Eur J Med Chem, 2014).

Activity calls are given as the source filed them. No cut-off for these calls is given here.

For experiment [1], the species on record is Cavia porcellus. The experiment in a line: Selectivity ratio of Ki for sigma 2 receptor in Dunkin Hartley guinea pig membrane to Ki for sigma 1 receptor in Dunkin Hartley guinea pig membrane. Format: cell membranes.
The target of experiment [2] is Sigma non-opioid intracellular receptor 1 (Cavia porcellus, UniProt Q60492). The experiment in a line: Displacement of [3H]-(+)-pentazocine from sigma 1 receptor in Dunkin Hartley guinea pig membrane after 180 mins by liquid scintillation counting analysis. Format: cell membranes. Background: Displacement assays read how much labelled ligand stays bound in the presence of the test substance.
Sequence of Sigma non-opioid intracellular receptor 1 (Cavia porcellus, UniProt Q60492) (Q60492 whole entry): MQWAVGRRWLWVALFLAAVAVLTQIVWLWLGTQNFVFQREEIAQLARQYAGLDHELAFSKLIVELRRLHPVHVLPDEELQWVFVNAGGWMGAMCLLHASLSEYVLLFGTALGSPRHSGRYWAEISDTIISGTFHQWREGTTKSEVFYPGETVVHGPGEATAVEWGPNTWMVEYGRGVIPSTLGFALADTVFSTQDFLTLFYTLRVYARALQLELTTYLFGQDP

Experiment [3] is described as follows: Displacement of [3H]-DTG from sigma 2 receptor in Dunkin Hartley guinea pig membrane after 120 mins by liquid scintillation counting analysis […]. Format: cell membranes, Cavia porcellus.
Experiment [4] relates to Mus musculus. The experiment in a line: Antinociceptive activity in Kunming mouse assessed as reduction in formalin-induced pain behaviour at 160 mg/kg, ip administered 15 mins before fomalin injection measured during second phase of 15 to 45 mins after formalin challenge. The class given is functional. The method in brief: (§1)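 Kunming mice (20 ± 2.0 g), 10–12 per group, dosed i.p. in 30% PEG 400 (10 mL/kg) 15 min before intraplantar formalin. Paw licking/biting time was scored in phase I (0–5 min) and phase II (15–45 min). Antinociception (%) = (vehicle licking time − drug licking time)/vehicle licking time × 100. Two-way ANOVA with Newman-Keuls test.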

Experiment [5] deals with Mus musculus. The experiment in a line: Antinociceptive activity against formalin-induced pain in Kunming mouse assessed as reduction in mean licking and biting time at 80 mg/kg, ip administered 15 mins before fomalin injection measured during second phase of 15 to 45 mins after formalin challenge. The note with it: route intraperitoneal. Format: functional.
Experiment [6] deals with Mus musculus. The experiment in a line: Antinociceptive activity in Kunming mouse assessed as reduction in formalin-induced pain behaviour at 80 mg/kg, ip administered 15 mins before fomalin injection measured during second phase of 15 to 45 mins after formalin challenge. The class given is functional. The method in brief: as §1
The test system of experiment [7] is Mus musculus. The experiment in a line: Antinociceptive activity in Kunming mouse assessed as reduction in formalin-induced pain behaviour at 40 mg/kg, ip administered 15 mins before fomalin injection measured during second phase of 15 to 45 mins after formalin challenge. Format: functional. A digest of the protocol: as §1
The subject of experiment [8] is Mus musculus. The experiment in a line: Antinociceptive activity in Kunming mouse assessed as reduction in formalin-induced pain behaviour at 40 mg/kg, ip administered 15 mins before fomalin injection measured during first phase of 0 to 5 mins after formalin challenge. Format: functional. A digest of the protocol:
as §1

Experiment [9] deals with Mus musculus. The experiment in a line: Antinociceptive activity against formalin-induced pain in Kunming mouse assessed as reduction in mean licking and biting time at 80 mg/kg, ip administered 15 mins before fomalin injection measured during first phase of 0 to 5 mins after formalin challenge. Format: functional. The conditions noted are these: route intraperitoneal.
Experiment [10] deals with Mus musculus. The experiment in a line: Antinociceptive activity in Kunming mouse assessed as reduction in formalin-induced pain behaviour at 160 mg/kg, ip administered 15 mins before fomalin injection measured during first phase of 0 to 5 mins after formalin challenge. Format: functional. The method in brief: as §1
The test system of experiment [11] is Mus musculus. The experiment in a line: Antinociceptive activity in Kunming mouse assessed as reduction in formalin-induced pain behaviour at 80 mg/kg, ip administered 15 mins before fomalin injection measured during first phase of 0 to 5 mins after formalin challenge. The class given is functional. The method in brief:
as §1

Experiment [12] addresses Sigma non-opioid intracellular receptor 1 (Cavia porcellus) (UniProt Q60492). The experiment in a line: Ratio of Ki for sigma 1 receptor in Dunkin Hartley guinea pig membrane in absence of phenytoin to Ki for sigma 1 receptor in Dunkin Hartley guinea pig membrane in presence of phenytoin. Format: cell membranes.
Experiment [13] has as its target Sigma non-opioid intracellular receptor 1 (Homo sapiens, UniProt Q99720). The experiment in a line: Binding affinity to sigma 1 receptor (unknown origin).
Experiment [14] relates to Mus musculus. The experiment in a line: Antinociceptive activity in ip dosed Kunming mouse assessed as reduction in formalin-induced pain behaviour administered 15 mins before fomalin injection measured during first phase of 0 to 5 mins after formalin challenge. The class given is functional. A digest of the protocol:
as §1

Experiment [15] concerns Mus musculus. The experiment in a line: Antinociceptive activity in ip dosed Kunming mouse assessed as reduction in formalin-induced pain behaviour administered 15 mins before fomalin injection measured during second phase of 15 to 45 mins after formalin challenge. The class given is functional. The method in brief: as §1

Sequence of Sigma non-opioid intracellular receptor 1 (Cavia porcellus) (Q60492 whole entry): as above
Sequence of Sigma non-opioid intracellular receptor 1 (Homo sapiens, UniProt Q99720) (Q99720 whole entry): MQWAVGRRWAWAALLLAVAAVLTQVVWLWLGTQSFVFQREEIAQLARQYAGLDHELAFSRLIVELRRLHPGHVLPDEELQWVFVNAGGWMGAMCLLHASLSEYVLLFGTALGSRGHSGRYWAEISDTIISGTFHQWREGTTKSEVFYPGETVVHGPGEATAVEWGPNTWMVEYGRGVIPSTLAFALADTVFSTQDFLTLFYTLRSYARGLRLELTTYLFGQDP

As to `CC1CCN(CCCOc2ccc3c(c2)NC(=O)CC3)CC1`, in experiment [1], the Ratio Ki was 6.1. For the same compound, the Ki in experiment [2] is 66.7 nM; in [3], 409 nM.

For `Cc1ccc(CN2C(=O)CCc3ccc(OCCCN4CCC(C)CC4)cc32)cc1`, the Ratio Ki in [1] came to 507. For the same compound, the Ki in experiment [2] was found to be 1.49 nM; in experiment [3], 755 nM.

Regarding `CC1CCN(CCCOc2ccc3c(c2)N(Cc2ccc(F)cc2)C(=O)CC3)CC1`, the Ratio Ki in experiment [1] is 1250; in experiment [12], 0.91. Also, the inhibition entry in [4], in [6], in experiment [7], in experiment [8], in [10] and in [11] was “Active” each time. For the same compound, the Time came to 89.75 s in experiment [5] and 34.82 s in [9]. The Ki in experiment [2] was found to be 0.77 nM; in [3] it was 960 nM.

Consider `CC1CCN(CCCOc2ccc3c(c2)N(C)C(=O)CC3)CC1`, for which the Ratio Ki in experiment [1] amounted to 7.7. For the same compound, the Ki in experiment [2] turned out to be 40.2 nM; in experiment [3], 311 nM.

`Cc1cc(OCCN2CCOCC2)nn1-c1ccc2ccccc2c1`: in experiment [1], the Ratio Ki was above 190. The Time worked out at 27.34 s in experiment [5] and 8.63 s in experiment [9]. Moreover, the Ki in experiment [2] is 10.5 nM; in [3] it was above 2000 nM.

For `CN1C(=O)CCc2ccc(OCCCN3CCCCC3)cc21`, in [1], the Ratio Ki is 10.4. The inhibition constant (Ki) came to 34.3 nM in experiment [2] and 357 nM in experiment [3].

Regarding `O=C1CCc2cc(OCCCCN3CCOCC3)ccc2N1CCc1ccccc1`, the Ki in experiment [2] was 195 nM; in [3] it was above 2000 nM.

On to `O=C1CCc2ccc(OCCCN3CCN(c4ccccc4)CC3)cc2N1Cc1ccccc1`, for which the results for the Ki in experiment [2] and in experiment [3] were 341 nM and above 2000 nM, respectively.

For `O=C1CCc2ccc(OCCCN3CCCCC3)cc2N1`, the Ratio Ki in experiment [1] turned out to be 3.2. Also, the figures for the inhibitory constant (Ki) in experiment [2] and in [3] were 89.1 nM and 288 nM, respectively.

For `O=C1CCc2ccc(OCCCN3CCOCC3)cc2N1CCc1ccccc1`, the Ratio Ki in experiment [1] came out at 4.6. For the same compound, the Ki is 21.6 nM in experiment [2] and 100 nM in [3].

With `O=C1CCc2cc(OCCCN3CCOCC3)ccc2N1Cc1ccccc1`, the Ratio Ki in [1] amounted to 1.4. The Ki is 792 nM in experiment [2] and 1120 nM in experiment [3].

As for `O=C1CCc2ccc(OCCCN3CCCC3)cc2N1Cc1ccccc1`, the Ratio Ki in experiment [1] turned out to be 23.1. For the same compound, the figures for the Ki in experiment [2] and in experiment [3] were 23.8 nM and 550 nM, respectively.

Take `COc1cccc2c1CCC(=O)N2CCCN1CCN(c2cccc(Cl)c2)CC1`: in [13], the IC50 worked out at 47 nM.

On to `O=C1CCc2ccc(OCCCCCN3CCOCC3)cc2N1Cc1ccccc1`, for which, in experiment [1], the Ratio Ki came to 20.4. Besides, the Ki in experiment [2] is 88.4 nM; in experiment [3] it was 1810 nM.

Take `O=C1CCc2ccc(OCCCN3CCCCC3)cc2N1Cc1ccc(F)cc1`: the Ratio Ki in experiment [1] amounted to 1070; in [12], 0.86. The values for the inhibition in vivo at 160 mg/kg in [4] (route intraperitoneal) and in [10] (route intraperitoneal) were 98.2% and 97.6%, respectively. Further, the median effective dose (ED50) in experiment [14] was found to be 49.4 mg/kg; in experiment [15], 50.5 mg/kg. Moreover, the inhibition result in experiment [14] and in experiment [15] was “Dose-dependent effect” each time. The Time in experiment [5] was 36.13 s; in experiment [9] it was 12.08 s. Moreover, the inhibition in vivo at 80 mg/kg in [6] (route intraperitoneal) came out at 87.7%; in experiment [11] (route intraperitoneal), 84.8%. The inhibition in vivo at 40 mg/kg is 30.5% in experiment [7] (route intraperitoneal) and 33.4% in experiment [8] (route intraperitoneal). The figures for the Ki in experiment [2] and in experiment [3] were 1.22 nM and 1300 nM, respectively.

`O=C1CCc2ccc(OCCN3CCOCC3)cc2N1Cc1ccccc1`: the inhibitory constant (Ki) in [2] and in experiment [3] was above 2000 nM each time.

Consider `O=C(CCCN1CCC(O)(c2ccc(Cl)cc2)CC1)c1ccc(F)cc1` [HALOPERIDOL], for which affinity in experiment [3] was put at a Ki of 36.4 nM.

`CCN(CC)CCCOc1ccc2c(c1)N(Cc1ccccc1)C(=O)CC2`: in experiment [1], the Ratio Ki was found to be 2.5. For the same compound, the Ki in [2] amounted to 39.4 nM; in [3], 97.2 nM.

Consider `O=C1CCc2cc(OCCN3CCOCC3)ccc2N1Cc1ccccc1`, for which the Ki in experiment [2] and in experiment [3] was above 2000 nM throughout.

`O=C1CCc2ccc(OCCCCN3CCOCC3)cc2N1Cc1ccccc1`: the Ratio Ki in experiment [1] amounted to 8.8. In addition, the Ki is 60.2 nM in experiment [2] and 530 nM in [3].

Turning to `O=C1CCc2cc(OCCCCN3CCOCC3)ccc2N1Cc1ccccc1`, the Ratio Ki in experiment [1] came to 11.7. In addition, the inhibition constant Ki is 22.2 nM in experiment [2] and 260 nM in [3].

Consider `O=C1CCc2cc(OCCCN3CCOCC3)ccc2N1CCc1ccccc1`, for which the Ratio Ki in experiment [1] was determined as 2.4. Further, the results for the Ki in experiment [2] and in [3] were 40.2 nM and 98.1 nM, respectively.

In the case of `Cc1ccccc1NC(=N)Nc1ccccc1C` [DITOLYLGUANIDINE], in [3], the inhibition constant Ki was 49.2 nM.

Consider `CN1CCN(CCCOc2ccc3c(c2)N(Cc2ccccc2)C(=O)CC3)CC1`, for which the Ratio Ki in experiment [1] was 37.4. In addition, the results for the Ki in [2] and in [3] were 4.3 nM and 161 nM, respectively.

On to `CN(C)CCCOc1ccc2c(c1)N(Cc1ccccc1)C(=O)CC2`, for which the Ratio Ki in experiment [1] worked out at 2.4. The results for the Ki in experiment [2] and in experiment [3] were 83.2 nM and 205 nM, respectively.

Take `O=C1CCc2ccc(OCCCCN3CCOCC3)cc2N1CCc1ccccc1`: the Ratio Ki in experiment [1] was 26.8. Further, the Ki in [2] worked out at 44.8 nM; in experiment [3], 1200 nM.

As for `O=C1CCc2cc(OCCCCCCN3CCOCC3)ccc2N1Cc1ccccc1`, the Ki is 852 nM in experiment [2] and above 2000 nM in experiment [3].

Turning to `O=C1CCc2ccc(OCCCN3CCCCC3)cc2N1Cc1ccccc1`, the Ratio Ki in experiment [1] was determined as 360. Moreover, the Ki was found to be 1.84 nM in [2] and 662 nM in experiment [3].

In the case of `O=C1CCc2ccc(OCCCN3CCOCC3)cc2N1Cc1ccccc1`, the Ratio Ki in [1] worked out at 31.8. Besides, the figures for the Ki in [2] and in experiment [3] were 14.8 nM and 471 nM, respectively.

As to `Cc1ccc(CN2C(=O)CCc3ccc(OCCCN4CCCCC4)cc32)cc1`, the Ratio Ki in experiment [1] came out at 488. Moreover, the Ki in [2] came to 1.69 nM; in experiment [3] it was 825 nM.

Turning to `O=C1CCc2ccc(OCCCCCCN3CCOCC3)cc2N1Cc1ccccc1`, the Ki in experiment [2] came to 682 nM; in [3] it was 2000 nM.

As to `O=C1CCc2cc(OCCCCCN3CCOCC3)ccc2N1Cc1ccccc1`, the Ratio Ki in experiment [1] came to 6.1. Besides, the Ki turned out to be 70.7 nM in experiment [2] and 430 nM in [3].

Turning to `O=C1CCN(CCCOc2ccc3c(c2)N(Cc2ccccc2)C(=O)CC3)CC1`, in experiment [1], the Ratio Ki is 18.3. The values for the Ki in experiment [2] and in experiment [3] were 98.2 nM and 1800 nM, respectively.

As to `CC1CCN(CCCOc2ccc3c(c2)N(Cc2ccccc2)C(=O)CC3)CC1`, the Ratio Ki in [1] amounted to 290. Moreover, the Ki in experiment [2] was found to be 1.1 nM; in experiment [3], 319 nM.

What is called Ki is a dissociation constant, usually derived from enzyme kinetics or from competition with a known ligand. Read a high Ki as weaker binding. As usually defined, the IC50 is the point on the concentration scale where inhibition reaches its midpoint. The low end stands for higher potency, the high end for lower potency. As a reminder, the inhibition in vivo is the drop in the measured response relative to a control, in per cent. In general, ED50 refers to the dose that gives a 50% effect, or the effect in half of the subjects.
